Results taken from ChEMBL document CHEMBL1933017, “Synthesis and biological evaluation of some thiazolidinones as antimicrobial agents” (2012).
Values after ≈ are worked out from the molar mass of the structure shown.

Legend:
Bacillus cereus [1] = test: Antibacterial activity against Bacillus cereus at 100 ug/disc after 24 hrs by disc diffusion method; format: functional; settings: read-out: DIZ
Summary of the method: (§1)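 Paper disc diffusion on autoclaved Mueller-Hinton agar poured 5 mm deep. Agar was swab-inoculated with 10⁵ CFU/mL suspension (0.5 McFarland). Discs 6.25 mm across were soaked in compound solution in DMSO (3.12–100 µg/mL) and plates incubated 24 h at (37 ± 1) °C. Read-out was inhibition zone (mm). DMSO control disc; ciprofloxacin or ketoconazole reference, 100 µg/disc. Mean of three independent experiments.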

Candida albicans [2] = test: Antifungal activity against Candida albicans at 100 ug/disc after 24 hrs by disc diffusion method; format: functional; settings: read-out: DIZ; summary of the method: as §1
Salmonella typhi [3] = test: Antibacterial activity against Salmonella Typhi after 24 hrs by agar streak dilution method; format: functional, Salmonella enterica subsp. enterica serovar Typhi; settings: Salmonella enterica
Summary of the method: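 Agar streak dilution: DMSO stock (100 µg/mL) graded into molten sterile nutrient agar, poured 4–5 mm deep and solidified. Plates carry serial dilutions spanning 3.12–100 µg/mL. Applied ~10⁵ CFU/mL suspension, then incubated 24 h at (37 ± 1) °C. MIC read as the lowest inhibitory concentration; each value is the mean of three independent experiments.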

Staphylococcus aureus [4] = test: Antibacterial activity against Staphylococcus aureus after 24 hrs by agar streak dilution method; format: functional
Summary of the method: (§2)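 MIC by agar streak dilution. Graded amounts of DMSO stock (100 μg/mL) were mixed into molten sterile nutrient agar and poured 4–5 mm deep. Serial concentrations spanned 3.12–100 µg/mL. Plates were inoculated with about 10⁵ CFU/mL of bacterial suspension and incubated at (37 ± 1) °C for 24 h. Each value is the mean of three independent experiments.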

Escherichia coli [5] = test: Antibacterial activity against Escherichia coli at 100 ug/disc after 24 hrs by disc diffusion method; format: functional; settings: read-out: DIZ; summary of the method: as §1
Aspergillus clavatus [6] = test: Antifungal activity against Aspergillus clavatus at 100 ug/disc after 24 hrs by disc diffusion method; format: functional; settings: read-out: DIZ; summary of the method: as §1
Escherichia coli [7] = test: Antibacterial activity against Escherichia coli after 24 hrs by agar streak dilution method; format: functional; summary of the method: as §2
Klebsiella pneumoniae [8] = test: Antibacterial activity against Klebsiella pneumoniae […] after 24 hrs by agar streak dilution method; format: functional
Pseudomonas aeruginosa [9] = test: Antibacterial activity against Pseudomonas aeruginosa at 100 ug/disc after 24 hrs by disc diffusion method; format: functional; settings: read-out: DIZ; summary of the method: as §1
Bacillus cereus [10] = test: Antibacterial activity against Bacillus cereus after 24 hrs by agar streak dilution method; format: functional; summary of the method: as §2
Staphylococcus aureus [11] = test: Antibacterial activity against Staphylococcus aureus at 100 ug/disc after 24 hrs by disc diffusion method; format: functional; settings: read-out: DIZ; summary of the method: as §1
Pseudomonas aeruginosa [12] = test: Antibacterial activity against Pseudomonas aeruginosa […] after 24 hrs by agar streak dilution method; format: functional
Proteus vulgaris [13] = test: Antibacterial activity against Proteus vulgaris after 24 hrs by agar streak dilution method; format: functional; summary of the method: as §2
Klebsiella pneumoniae [14] = test: Antibacterial activity against Klebsiella pneumoniae at 100 ug/disc after 24 hrs by disc diffusion method; format: functional; settings: read-out: DIZ; summary of the method: as §1
Aspergillus fumigatus [15] = test: Antifungal activity against Aspergillus fumigatus after 48 hrs by agar streak dilution method; format: functional
Summary of the method: (§3)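 Fungal MIC by agar streak dilution on Sabouraud dextrose agar, poured 4–5 mm deep. Compound from a DMSO stock (100 μg/mL) was incorporated at serial concentrations of 3.12–100 µg/mL. Plates were inoculated with about 10⁵ CFU/mL of suspension and incubated at (37 ± 1) °C for 48 h. Each value is the mean of three independent experiments.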

Aspergillus clavatus [16] = test: Antifungal activity against Aspergillus clavatus after 48 hrs by agar streak dilution method; format: functional; summary of the method: as §3
Salmonella typhi [17] = test: Antibacterial activity against Salmonella Typhi at 100 ug/disc after 24 hrs by disc diffusion method; format: functional, Salmonella enterica subsp. enterica serovar Typhi; settings: Salmonella enterica, read-out: DIZ
Summary of the method: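 Paper disc diffusion on Mueller-Hinton agar poured 5 mm deep; 10⁵ CFU/mL suspension (0.5 McFarland) swabbed over surface. 6.25 mm filter paper discs soaked in compound in DMSO, incubated 24 h at (37 ± 1) °C; inhibition zone diameter in mm. DMSO disc as blank; ciprofloxacin 100 µg/disc as reference. Mean of three independent experiments.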

Aspergillus fumigatus [18] = test: Antifungal activity against Aspergillus fumigatus at 100 ug/disc after 24 hrs by disc diffusion method; format: functional; settings: read-out: DIZ; summary of the method: as §1
Shigella flexneri [19] = test: Antibacterial activity against Shigella flexneri at 100 ug/disc after 24 hrs by disc diffusion method; format: functional; settings: read-out: DIZ; summary of the method: as §1
Shigella flexneri [20] = test: Antibacterial activity against Shigella flexneri after 24 hrs by agar streak dilution method; format: functional; summary of the method: as §2
Aspergillus niger [21] = test: Antifungal activity against Aspergillus niger at 100 ug/disc after 24 hrs by disc diffusion method; format: functional; settings: read-out: DIZ; summary of the method: as §1
Candida albicans [22] = test: Antifungal activity against Candida albicans after 48 hrs by agar streak dilution method; format: functional; summary of the method: as §3
Aspergillus niger [23] = test: Antifungal activity against Aspergillus niger after 48 hrs by agar streak dilution method; format: functional; summary of the method: as §3
Proteus vulgaris [24] = test: Antibacterial activity against Proteus vulgaris at 100 ug/disc after 24 hrs by disc diffusion method; format: functional; settings: read-out: DIZ; summary of the method: as §1

Structure (SMILES)	zone of inhibition at 100 µg/disc (Bacillus cereus [1]) [mm]	zone of inhibition at 100 µg/disc (Candida albicans [2]) [mm]	MIC (Salmonella typhi [3]) [µg/mL]	MIC (Staphylococcus aureus [4]) [µg/mL]	zone of inhibition at 100 µg/disc (Escherichia coli [5]) [mm]	zone of inhibition at 100 µg/disc (Aspergillus clavatus [6]) [mm]	MIC (Escherichia coli [7]) [µg/mL]	MIC (Klebsiella pneumoniae [8]) [µg/mL]	zone of inhibition at 100 µg/disc (Pseudomonas aeruginosa [9]) [mm]	MIC (Bacillus cereus [10]) [µg/mL]	zone of inhibition at 100 µg/disc (Staphylococcus aureus [11]) [mm]	MIC (Pseudomonas aeruginosa [12]) [µg/mL]	MIC (Proteus vulgaris [13]) [µg/mL]	zone of inhibition at 100 µg/disc (Klebsiella pneumoniae [14]) [mm]	MIC (Aspergillus fumigatus [15]) [µg/mL]	MIC (Aspergillus clavatus [16]) [µg/mL]	zone of inhibition at 100 µg/disc (Salmonella typhi [17]) [mm]	zone of inhibition at 100 µg/disc (Aspergillus fumigatus [18]) [mm]	zone of inhibition at 100 µg/disc (Shigella flexneri [19]) [mm]	MIC (Shigella flexneri [20]) [µg/mL]	further results
CCN1CCN(CC2SC(c3ccccc3)N(c3ccc(Nc4nc(Oc5cc(=O)n(C)c6ccccc56)nc(N(C)C)n4)cc3)C2=O)CC1 (stereo unspecified)	16	14	50 (≈ 72.3 µM)	100 (≈ 145 µM)	22	< 10	25 (≈ 36.1 µM)	100 (≈ 145 µM)	13	100 (≈ 145 µM)	14	100 (≈ 145 µM)	100 (≈ 145 µM)	< 10	100 (≈ 145 µM)	100 (≈ 145 µM)	16	< 10	12	100 (≈ 145 µM)	zone of inhibition at 100 µg/disc (Aspergillus niger [21]): 12 mm; MIC (Candida albicans [22]): 100 µg/mL (≈ 145 µM); MIC (Aspergillus niger [23]): 100 µg/mL (≈ 145 µM); zone of inhibition at 100 µg/disc (Proteus vulgaris [24]): 15 mm
CCN1CCN(CC2SC(c3ccc(Cl)cc3Cl)N(c3ccc(Nc4nc(Oc5cc(=O)n(C)c6ccccc56)nc(N(C)C)n4)cc3)C2=O)CC1 (stereo unspecified)	19	28	50 (≈ 65.7 µM)	6.25 (≈ 8.22 µM)	24	25	12.5 (≈ 16.4 µM)	25 (≈ 32.9 µM)	21	12.5 (≈ 16.4 µM)	25	25 (≈ 32.9 µM)	12.5 (≈ 16.4 µM)	23	25 (≈ 32.9 µM)	12.5 (≈ 16.4 µM)	15	17	26	6.25 (≈ 8.22 µM)	zone of inhibition at 100 µg/disc (Aspergillus niger [21]): 28 mm; MIC (Candida albicans [22]): 12.5 µg/mL (≈ 16.4 µM); MIC (Aspergillus niger [23]): 6.25 µg/mL (≈ 8.22 µM); zone of inhibition at 100 µg/disc (Proteus vulgaris [24]): 20 mm
CCN1CCN(CC2SC(c3ccc(Cl)c(Cl)c3)N(c3ccc(Nc4nc(Oc5cc(=O)n(C)c6ccccc56)nc(N(C)C)n4)cc3)C2=O)CC1 (stereo unspecified)	17	23	50 (≈ 65.7 µM)	25 (≈ 32.9 µM)	17	19	25 (≈ 32.9 µM)	12.5 (≈ 16.4 µM)	23	12.5 (≈ 16.4 µM)	15	25 (≈ 32.9 µM)	25 (≈ 32.9 µM)	19	50 (≈ 65.7 µM)	50 (≈ 65.7 µM)	12	16	22	12.5 (≈ 16.4 µM)	zone of inhibition at 100 µg/disc (Aspergillus niger [21]): 21 mm; MIC (Candida albicans [22]): 25 µg/mL (≈ 32.9 µM); MIC (Aspergillus niger [23]): 25 µg/mL (≈ 32.9 µM); zone of inhibition at 100 µg/disc (Proteus vulgaris [24]): 19 mm
CCN1CCN(CC2SC(c3ccc(C)cc3)N(c3ccc(Nc4nc(Oc5cc(=O)n(C)c6ccccc56)nc(N(C)C)n4)cc3)C2=O)CC1 (stereo unspecified)	24	23	50 (≈ 70.8 µM)	50 (≈ 70.8 µM)	24	26	25 (≈ 35.4 µM)	50 (≈ 70.8 µM)	26	50 (≈ 70.8 µM)	26	6.25 (≈ 8.85 µM)	6.25 (≈ 8.85 µM)	24	50 (≈ 70.8 µM)	25 (≈ 35.4 µM)	23	24	24	50 (≈ 70.8 µM)	zone of inhibition at 100 µg/disc (Aspergillus niger [21]): 21 mm; MIC (Candida albicans [22]): 50 µg/mL (≈ 70.8 µM); MIC (Aspergillus niger [23]): 100 µg/mL (≈ 142 µM); zone of inhibition at 100 µg/disc (Proteus vulgaris [24]): 27 mm
